The source of these data is ChEMBL document CHEMBL4229483, “Synthesis and evaluation of an orally available "Y"-shaped biaryl peroxisome proliferator-activated receptor δ agonist” (Bioorg Med Chem, 2018).

Some results are limits rather than exact numbers.

Common to all, as to format: cell-based
In experiment [1] the target is T1, Peroxisome proliferator-activated receptor delta (Homo sapiens, UniProt Q03181).
T1 sequence (Q03181 whole entry): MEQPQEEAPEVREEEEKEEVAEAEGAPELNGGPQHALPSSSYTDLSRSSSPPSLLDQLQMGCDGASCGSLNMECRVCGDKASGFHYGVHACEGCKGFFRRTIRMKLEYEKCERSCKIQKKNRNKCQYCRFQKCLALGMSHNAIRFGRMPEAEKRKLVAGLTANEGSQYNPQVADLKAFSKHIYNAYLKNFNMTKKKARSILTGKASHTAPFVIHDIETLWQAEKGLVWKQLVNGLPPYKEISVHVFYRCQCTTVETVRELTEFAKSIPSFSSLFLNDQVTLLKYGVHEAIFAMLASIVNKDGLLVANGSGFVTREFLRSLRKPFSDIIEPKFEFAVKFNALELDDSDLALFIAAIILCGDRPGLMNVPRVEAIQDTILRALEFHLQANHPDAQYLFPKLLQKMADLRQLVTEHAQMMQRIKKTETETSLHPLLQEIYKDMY
As to the kind of experiment: Transactivation of human PPARdelta expressed in monkey CV-1 cells coexpressing TK-PPRE-Luc after 24 hrs by luciferase reporter gene assay. In a few lines:
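Agonist activity tested in transiently transfected CV-1 cells by reporter assay. EC50 is the molar concentration giving 50% of the maximal reporter activity.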
In general terms: A reporter such as luciferase makes a cellular process visible.

Experiment [2] deals with T2, Peroxisome proliferator-activated receptor gamma (Homo sapiens, UniProt P37231).
T2 sequence (P37231 whole entry): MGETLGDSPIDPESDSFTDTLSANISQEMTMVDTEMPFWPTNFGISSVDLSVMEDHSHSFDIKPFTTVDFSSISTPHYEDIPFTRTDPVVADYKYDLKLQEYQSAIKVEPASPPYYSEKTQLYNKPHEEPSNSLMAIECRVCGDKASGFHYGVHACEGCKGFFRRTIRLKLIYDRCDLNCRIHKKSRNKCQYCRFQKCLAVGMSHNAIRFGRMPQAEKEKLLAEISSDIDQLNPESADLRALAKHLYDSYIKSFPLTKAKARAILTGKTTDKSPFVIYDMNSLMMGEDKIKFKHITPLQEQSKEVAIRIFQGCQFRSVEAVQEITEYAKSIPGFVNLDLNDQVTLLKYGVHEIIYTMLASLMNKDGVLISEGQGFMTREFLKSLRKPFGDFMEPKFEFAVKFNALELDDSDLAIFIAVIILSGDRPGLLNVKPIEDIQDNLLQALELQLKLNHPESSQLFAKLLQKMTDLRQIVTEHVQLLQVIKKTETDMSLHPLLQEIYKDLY
The experiment in a line: Transactivation of human PPARgamma expressed in monkey CV-1 cells coexpressing TK-PPRE-Luc after 24 hrs by luciferase reporter gene assay.

Experiment [3] deals with T3, Peroxisome proliferator-activated receptor alpha (Homo sapiens, UniProt Q07869).
T3 sequence (Q07869 whole entry): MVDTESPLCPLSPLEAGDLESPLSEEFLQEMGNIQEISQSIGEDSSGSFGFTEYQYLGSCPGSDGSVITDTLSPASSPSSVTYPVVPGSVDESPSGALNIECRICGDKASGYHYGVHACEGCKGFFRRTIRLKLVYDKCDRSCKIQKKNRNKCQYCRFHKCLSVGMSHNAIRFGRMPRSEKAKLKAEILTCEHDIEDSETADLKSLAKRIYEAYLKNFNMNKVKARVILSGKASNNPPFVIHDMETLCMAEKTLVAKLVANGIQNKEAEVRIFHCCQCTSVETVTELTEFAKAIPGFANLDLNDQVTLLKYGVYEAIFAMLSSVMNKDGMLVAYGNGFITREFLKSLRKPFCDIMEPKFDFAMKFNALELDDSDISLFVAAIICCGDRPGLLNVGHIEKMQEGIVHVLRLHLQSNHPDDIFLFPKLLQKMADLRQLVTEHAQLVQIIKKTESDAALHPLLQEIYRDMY
The experiment in a line: Transactivation of human PPARalpha expressed in monkey CV-1 cells coexpressing TK-PPRE-Luc after 24 hrs by luciferase reporter gene assay.

For the compound `Cc1cc(S[C@H](Cc2ccccc2)c2ccc(-c3ccc(C(F)(F)F)cc3)cc2)ccc1OCC(=O)O`, in experiment [1], a half-maximal response (EC50) required 0.7 nM.
As for `Cc1cc(SC(Cc2cc(C(F)(F)F)ccc2F)c2ccc(-c3cccc(C(F)(F)F)c3)cc2)ccc1OCC(=O)O` (stereo not drawn), the results for the EC50 in experiment [2], in experiment [3] and in experiment [1] were more than 10000 nM, more than 10000 nM and 5.8 nM, respectively.
Consider `Cc1cc(SC(Cc2cc(C(F)(F)F)ccc2F)c2ccc(-c3ccccc3)cc2)ccc1OCC(=O)O` (stereo not drawn), for which the EC50 – broadly, the concentration giving half of the maximal effect – in experiment [2] is more than 10000 nM; in experiment [3], more than 10000 nM; in experiment [1], 10 nM.
On to `Cc1cc(SC(Cc2cc(Cl)ccc2F)c2ccc(-c3ccccc3)cc2)ccc1OCC(=O)O` (stereo not drawn), for which the EC50 is more than 10000 nM in experiment [2], more than 10000 nM in experiment [3] and 26 nM in experiment [1].
For the compound `Cc1cc(SC(Cc2ccccc2)c2ccc(-c3ccc(F)cc3)cc2)ccc1OCC(=O)O` (stereo not drawn), the EC50 was more than 10000 nM in experiment [2], more than 10000 nM in experiment [3] and 7 nM in experiment [1].
For `Cc1cc(SC(Cc2cc(F)ccc2F)c2ccc(-c3cccc(C(F)(F)F)c3)cc2)ccc1OCC(=O)O` (stereo not drawn), the EC50 was more than 10000 nM in experiment [2], more than 10000 nM in experiment [3] and 9.1 nM in experiment [1].
Regarding `Cc1cc(SC(Cc2ccccc2)c2ccc(-c3cc(F)c(F)c(F)c3)cc2)ccc1OCC(=O)O` (stereo not drawn), the results for the EC50 in experiment [2], in experiment [3] and in experiment [1] were more than 10000 nM, more than 10000 nM and 4.5 nM, respectively.
For `Cc1cc(SC(Cc2cc(F)c(F)c(F)c2)c2ccc(-c3cccc(C(F)(F)F)c3)cc2)ccc1OCC(=O)O` (stereo not drawn), the EC50 in experiment [2] was more than 10000 nM; in experiment [3], more than 10000 nM; in experiment [1], 12 nM.
In experiment [1], `Cc1cc(S[C@@H](Cc2ccccc2)c2ccc(-c3ccc(C(F)(F)F)cc3)cc2)ccc1OCC(=O)O` showed an EC50 of 6.1 nM.
Regarding `Cc1cc(SC(Cc2ccccc2)c2ccc(-c3ccc(C(F)(F)F)cc3)nc2)ccc1OCC(=O)O` (stereo not drawn), the EC50 in experiment [2] and in experiment [3] was more than 10000 nM each time.
Consider `Cc1cc(SC(Cc2cc(F)c(F)c(F)c2)c2ccc(-c3ccc(C(F)(F)F)cc3)nc2)ccc1OCC(=O)O` (stereo not drawn), for which the EC50 was more than 10000 nM in experiment [2], more than 10000 nM in experiment [3] and 56 nM in experiment [1].
With `Cc1cc(SC(Cc2cc(Cl)ccc2Cl)c2ccc(-c3cc(F)c(F)c(F)c3)cc2)ccc1OCC(=O)O` (stereo not drawn), the EC50 in experiment [2] was more than 10000 nM; in experiment [3], more than 10000 nM; in experiment [1], 9.5 nM.
For the compound `Cc1cc(SC(Cc2cc(F)c(F)c(F)c2)c2ccc(-c3ccc(F)cc3)cc2)ccc1OCC(=O)O` (stereo not drawn), the EC50 is more than 10000 nM in experiment [2], more than 10000 nM in experiment [3] and 65 nM in experiment [1].
As for `Cc1cc(SC(Cc2cc(Cl)ccc2F)c2ccc(-c3cc(F)c(F)c(F)c3)cc2)ccc1OCC(=O)O` (stereo not drawn), the EC50 in experiment [2] is more than 10000 nM; in experiment [3], more than 10000 nM; in experiment [1], 6.9 nM.
Regarding `Cc1cc(SC(Cc2cc(Cl)ccc2F)c2ccc(-c3cccc(C(F)(F)F)c3)cc2)ccc1OCC(=O)O` (stereo not drawn), the half-maximal effective concentration (EC50) in experiment [2] is more than 10000 nM; in experiment [3], more than 10000 nM; in experiment [1], 5.3 nM.
On to `Cc1cc(SC(Cc2ccccc2)c2ccc(-c3cccc(C(F)(F)F)c3)cc2)ccc1OCC(=O)O` (stereo not drawn), for which the half-maximal effective concentration (EC50) in experiment [2] is more than 10000 nM; in experiment [3] it was more than 10000 nM; in experiment [1], 18 nM.
Regarding `Cc1cc(SC(Cc2cc(C(F)(F)F)ccc2F)c2ccc(-c3ccc(F)cc3)cc2)ccc1OCC(=O)O` (stereo not drawn), the EC50 in experiment [2] is more than 10000 nM; in experiment [3], more than 10000 nM; in experiment [1] it was 38 nM.
Take `Cc1cc(SC(Cc2cc(Cl)ccc2F)c2ccc(-c3ccc(F)cc3)cc2)ccc1OCC(=O)O` (stereo not drawn): the values for the EC50 in experiment [2], in experiment [3] and in experiment [1] were more than 10000 nM, more than 10000 nM and 25 nM, respectively.
With `Cc1cc(SC(Cc2cc(F)ccc2F)c2ccc(-c3ccc(F)cc3)cc2)ccc1OCC(=O)O` (stereo not drawn), the figures for the EC50 in experiment [2], in experiment [3] and in experiment [1] were more than 10000 nM, more than 10000 nM and 4 nM, respectively.
For the compound `Cc1cc(SC(Cc2cc(F)ccc2F)c2ccc(-c3cc(F)c(F)c(F)c3)cc2)ccc1OCC(=O)O` (stereo not drawn), the EC50 was more than 10000 nM in experiment [2], more than 10000 nM in experiment [3] and 6.3 nM in experiment [1].
For the compound `Cc1cc(SC(Cc2cc(F)c(F)c(F)c2)c2ccc(-c3ccccc3)cc2)ccc1OCC(=O)O` (stereo not drawn), the EC50 in experiment [2] is more than 10000 nM; in experiment [3], more than 10000 nM; in experiment [1], 86 nM.
